Experimental findings from article PMC5508980 (Molecular nutrition & food research, 2017) are described below.

The subject of one assay is Class IIa HDAC. Nature of the assay: HDAC activity assay, class IIa substrate, bovine heart tissue lysate. Format: biochemical. Particulars: 2 hours treatment. In outline:
(§1)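 Bovine heart lysate prepared in PBS pH 7.4 with 0.5% Triton X-100, 300 mM NaCl and protease/phosphatase inhibitors, then clarified; 30 µg protein/well in PBS. Test compound at semi-log increasing concentrations for 2 h, then class-specific AMC-acyl-lysine substrate (1 mM DMSO stock) for 2 h at 37 °C.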

The test system of the next assay is Class IIb HDAC. Put plainly: HDAC activity assay, class IIb substrate, bovine heart tissue lysate. Particulars: 2 hours treatment. Format: biochemical. In outline:
as §1

A further assay concerns the target T1, recombinant HDAC7 (Homo sapiens, UniProt Q8WUI4).
T1 sequence (Q8WUI4 1-952): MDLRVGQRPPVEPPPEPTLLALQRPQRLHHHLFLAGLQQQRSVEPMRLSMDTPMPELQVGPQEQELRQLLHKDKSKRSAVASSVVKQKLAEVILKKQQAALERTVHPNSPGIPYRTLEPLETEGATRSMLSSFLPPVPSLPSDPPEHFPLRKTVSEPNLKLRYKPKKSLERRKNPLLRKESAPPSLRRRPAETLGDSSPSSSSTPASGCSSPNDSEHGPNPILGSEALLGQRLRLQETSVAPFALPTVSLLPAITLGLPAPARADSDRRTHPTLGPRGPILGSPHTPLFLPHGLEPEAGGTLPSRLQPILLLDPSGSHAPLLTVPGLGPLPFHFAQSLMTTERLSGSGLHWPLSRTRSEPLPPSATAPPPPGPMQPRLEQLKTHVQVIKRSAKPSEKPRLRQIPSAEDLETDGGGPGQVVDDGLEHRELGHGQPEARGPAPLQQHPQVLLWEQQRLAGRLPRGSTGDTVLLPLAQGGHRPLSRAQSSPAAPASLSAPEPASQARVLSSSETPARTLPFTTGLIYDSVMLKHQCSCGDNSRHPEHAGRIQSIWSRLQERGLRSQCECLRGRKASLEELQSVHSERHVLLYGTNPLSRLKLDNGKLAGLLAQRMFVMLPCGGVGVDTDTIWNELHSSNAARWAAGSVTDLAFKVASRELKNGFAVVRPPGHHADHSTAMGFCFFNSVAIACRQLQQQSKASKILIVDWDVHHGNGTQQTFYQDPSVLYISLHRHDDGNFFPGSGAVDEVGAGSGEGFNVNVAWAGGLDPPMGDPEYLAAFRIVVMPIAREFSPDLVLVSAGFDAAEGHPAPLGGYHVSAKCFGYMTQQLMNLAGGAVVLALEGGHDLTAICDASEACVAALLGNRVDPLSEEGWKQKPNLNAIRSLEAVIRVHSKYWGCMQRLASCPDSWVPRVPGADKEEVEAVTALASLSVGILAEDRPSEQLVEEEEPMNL
Put plainly: Recombinant HDAC activity assay. Format: biochemical. Particulars: recombinant protein incubated with 50 µM compound, 2 hrs.

The target in the next assay is T2, recombinant HDAC6 (Homo sapiens, UniProt Q9UBN7).
T2 sequence (Q9UBN7 1-1215): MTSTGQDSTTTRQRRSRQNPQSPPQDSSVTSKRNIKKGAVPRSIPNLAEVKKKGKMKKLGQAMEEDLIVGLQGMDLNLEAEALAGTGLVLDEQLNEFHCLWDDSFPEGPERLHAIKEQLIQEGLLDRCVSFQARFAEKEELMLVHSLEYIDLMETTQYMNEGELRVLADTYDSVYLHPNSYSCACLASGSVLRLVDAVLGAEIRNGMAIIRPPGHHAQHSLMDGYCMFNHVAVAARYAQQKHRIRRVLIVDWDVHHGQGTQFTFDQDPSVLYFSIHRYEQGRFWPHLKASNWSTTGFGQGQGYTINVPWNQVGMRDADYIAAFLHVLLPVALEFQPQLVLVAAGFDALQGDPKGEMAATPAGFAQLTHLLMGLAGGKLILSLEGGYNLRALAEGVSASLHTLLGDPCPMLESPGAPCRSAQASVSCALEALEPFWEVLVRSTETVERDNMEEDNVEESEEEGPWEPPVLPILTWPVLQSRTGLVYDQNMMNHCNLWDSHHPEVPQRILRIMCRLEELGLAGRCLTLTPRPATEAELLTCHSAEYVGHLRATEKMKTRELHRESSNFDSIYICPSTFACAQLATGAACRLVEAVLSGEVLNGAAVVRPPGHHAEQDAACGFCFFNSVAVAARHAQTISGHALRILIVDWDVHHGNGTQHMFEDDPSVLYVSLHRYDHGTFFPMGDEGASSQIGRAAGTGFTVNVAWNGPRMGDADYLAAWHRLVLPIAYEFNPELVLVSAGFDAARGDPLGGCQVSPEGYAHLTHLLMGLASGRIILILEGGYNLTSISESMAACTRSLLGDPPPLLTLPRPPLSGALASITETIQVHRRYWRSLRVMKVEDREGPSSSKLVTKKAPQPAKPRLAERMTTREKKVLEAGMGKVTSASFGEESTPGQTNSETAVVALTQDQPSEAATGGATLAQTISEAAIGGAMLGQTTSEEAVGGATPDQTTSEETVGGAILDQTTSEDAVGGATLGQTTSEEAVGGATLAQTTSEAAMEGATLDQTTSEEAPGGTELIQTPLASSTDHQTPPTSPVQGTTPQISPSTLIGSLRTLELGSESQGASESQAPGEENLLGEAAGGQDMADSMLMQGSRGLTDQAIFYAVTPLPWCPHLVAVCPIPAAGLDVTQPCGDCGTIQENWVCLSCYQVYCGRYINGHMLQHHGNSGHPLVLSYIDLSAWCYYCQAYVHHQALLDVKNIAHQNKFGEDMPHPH
Put plainly: Recombinant HDAC activity assay. The assay is classed as biochemical. Particulars: 2 h, read-out: % HDAC activity, Class IIb HDACs, 6.

Another assay has as its target recombinant HDAC3 (Homo sapiens, UniProt O15379). Put plainly: Recombinant HDAC activity assay. The assay is classed as biochemical. Particulars: 2 h, read-out: % HDAC activity, Class I HDACs, 3.
A further assay has as its target T3, recombinant HDAC8 (Homo sapiens, UniProt Q9BY41).
T3 sequence (Q9BY41 1-377): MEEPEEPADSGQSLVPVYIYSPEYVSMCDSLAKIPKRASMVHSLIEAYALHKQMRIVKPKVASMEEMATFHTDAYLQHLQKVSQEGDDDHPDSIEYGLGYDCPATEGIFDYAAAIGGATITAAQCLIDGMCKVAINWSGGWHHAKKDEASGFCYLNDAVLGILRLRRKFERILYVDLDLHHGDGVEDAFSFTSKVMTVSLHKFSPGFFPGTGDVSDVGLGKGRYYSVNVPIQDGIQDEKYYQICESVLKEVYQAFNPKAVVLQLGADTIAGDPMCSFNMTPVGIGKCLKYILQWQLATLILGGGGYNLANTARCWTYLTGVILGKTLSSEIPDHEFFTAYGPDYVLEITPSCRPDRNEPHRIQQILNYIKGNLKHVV
Nature of the assay: Recombinant HDAC activity assay. Particulars: 2 h, read-out: % HDAC activity, Class I HDACs, 8. Format: biochemical.

Another assay addresses recombinant HDAC4 (Homo sapiens, UniProt P56524). Put plainly: Recombinant HDAC activity assay. Particulars: 2 h, read-out: % HDAC activity, Class IIa HDACs, 4. The assay is classed as biochemical.
A further assay has as its target recombinant HDAC5 (Homo sapiens, UniProt Q9UQL6). Nature of the assay: Recombinant HDAC activity assay. Format: biochemical. Particulars: 2 h, read-out: % HDAC activity, Class IIa HDACs, 5.
Another assay addresses recombinant HDAC9 (Homo sapiens, UniProt Q9UKV0). Nature of the assay: Recombinant HDAC activity assay. Format: biochemical. Particulars: 2 h, read-out: % HDAC activity, Class IIa HDACs, 9.
The subject of the next assay is H9c2 cells. Put plainly: Acetyl-H3K9/14 immunoblot of whole cell extract. The assay is classed as cell-based, rat. Particulars: H9c2 myocytes, 50 µM, 2 hours. An outline of the steps: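 H9c2 cells were grown in DMEM with 10% FBS and treated at 90% confluence for 2 h with test compound or DMSO, with TSA as positive control. Washed in ice-cold PBS, lysed in PBS pH 7.4 with 0.5% Triton X-100 and 300 mM NaCl plus inhibitors, sonicated and clarified. SDS-PAGE, nitrocellulose, acetyl-H3K9/14 and total H3 antibodies, chemiluminescence; densitometry; ANOVA with Tukey.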
For orientation: A western blot detects proteins with antibodies after separation by electrophoresis.

In a further assay the target is recombinant HDAC1 (Homo sapiens, UniProt Q13547). Put plainly: Recombinant HDAC activity assay. Format: biochemical. Particulars: 2 h, read-out: % HDAC activity, Class I HDACs, 1.
recombinant HDAC1, sequence (Q13547 whole entry): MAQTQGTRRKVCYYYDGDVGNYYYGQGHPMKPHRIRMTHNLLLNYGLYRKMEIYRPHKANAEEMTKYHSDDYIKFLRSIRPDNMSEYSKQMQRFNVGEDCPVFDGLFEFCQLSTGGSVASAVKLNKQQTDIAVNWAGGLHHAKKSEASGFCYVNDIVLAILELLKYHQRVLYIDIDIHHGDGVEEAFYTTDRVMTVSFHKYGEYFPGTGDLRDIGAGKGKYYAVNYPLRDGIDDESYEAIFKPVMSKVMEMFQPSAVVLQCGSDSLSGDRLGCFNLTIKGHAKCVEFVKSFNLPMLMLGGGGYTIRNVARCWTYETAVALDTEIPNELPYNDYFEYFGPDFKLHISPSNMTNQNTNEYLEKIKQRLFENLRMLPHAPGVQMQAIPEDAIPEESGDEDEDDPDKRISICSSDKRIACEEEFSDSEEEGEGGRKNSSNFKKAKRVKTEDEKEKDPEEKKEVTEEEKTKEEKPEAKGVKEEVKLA
The subject of assay [1] is HDAC activity in bovine cardiac tissue. Nature of the assay: Natural product library screen with class-selective HDAC substrates. The assay is classed as biochemical. Particulars: 2 hours treatment. In outline: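 The screen covered 131 natural compounds against bovine cardiac tissue lysate at 30 µg protein/well in PBS (pH 7.4 lysis buffer with Triton X-100 and NaCl). Test compound for 2 h, then separate class I, IIa or IIb fluorogenic acyl-lysine-AMC substrates for 2 h at 37 °C. Developer (Triton X-100, 3 µM TSA, 0.75 mg/ml trypsin) for 20 min; fluorescence read at 360/460 nm.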

For the next assay, the target named is T4, recombinant HDAC10 (Homo sapiens, UniProt Q969S8).
T4 sequence (Q969S8 1-669): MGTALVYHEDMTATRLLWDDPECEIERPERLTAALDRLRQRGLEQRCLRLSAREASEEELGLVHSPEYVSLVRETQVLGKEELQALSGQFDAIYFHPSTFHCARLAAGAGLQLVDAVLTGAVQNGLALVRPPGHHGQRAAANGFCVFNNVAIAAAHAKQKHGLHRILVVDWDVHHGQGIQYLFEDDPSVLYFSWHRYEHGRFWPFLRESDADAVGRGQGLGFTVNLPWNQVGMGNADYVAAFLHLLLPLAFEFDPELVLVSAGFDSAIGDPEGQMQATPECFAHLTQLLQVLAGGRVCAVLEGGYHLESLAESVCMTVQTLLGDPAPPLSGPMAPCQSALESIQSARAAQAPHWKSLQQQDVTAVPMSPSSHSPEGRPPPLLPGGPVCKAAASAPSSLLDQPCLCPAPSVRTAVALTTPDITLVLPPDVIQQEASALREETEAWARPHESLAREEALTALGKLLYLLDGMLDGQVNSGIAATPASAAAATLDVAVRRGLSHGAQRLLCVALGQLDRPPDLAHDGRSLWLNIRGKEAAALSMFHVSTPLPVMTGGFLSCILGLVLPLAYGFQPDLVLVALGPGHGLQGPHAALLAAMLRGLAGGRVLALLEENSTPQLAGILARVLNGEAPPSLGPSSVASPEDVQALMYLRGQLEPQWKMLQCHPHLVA
Nature of the assay: Recombinant HDAC activity assay. The assay is classed as biochemical. Particulars: 2 h, read-out: % HDAC activity, Class IIb HDACs, 10.

recombinant HDAC3, sequence (O15379 whole entry): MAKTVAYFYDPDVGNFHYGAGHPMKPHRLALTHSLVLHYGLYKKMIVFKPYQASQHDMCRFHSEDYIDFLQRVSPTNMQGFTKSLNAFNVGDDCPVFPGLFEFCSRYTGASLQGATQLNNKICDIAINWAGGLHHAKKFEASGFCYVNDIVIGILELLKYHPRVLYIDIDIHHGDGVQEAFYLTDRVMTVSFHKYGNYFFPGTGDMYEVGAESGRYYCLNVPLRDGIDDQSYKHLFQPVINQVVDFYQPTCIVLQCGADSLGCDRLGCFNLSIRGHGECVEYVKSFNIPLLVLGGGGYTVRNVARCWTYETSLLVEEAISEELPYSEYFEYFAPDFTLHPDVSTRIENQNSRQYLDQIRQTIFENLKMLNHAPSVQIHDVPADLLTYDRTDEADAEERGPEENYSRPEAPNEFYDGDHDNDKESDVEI
recombinant HDAC3, sequence (Q9Y618 395-489 partner limits assumed): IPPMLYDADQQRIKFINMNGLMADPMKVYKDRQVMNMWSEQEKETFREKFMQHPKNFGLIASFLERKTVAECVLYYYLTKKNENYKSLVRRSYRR
recombinant HDAC9, sequence (Q9UKV0 whole entry): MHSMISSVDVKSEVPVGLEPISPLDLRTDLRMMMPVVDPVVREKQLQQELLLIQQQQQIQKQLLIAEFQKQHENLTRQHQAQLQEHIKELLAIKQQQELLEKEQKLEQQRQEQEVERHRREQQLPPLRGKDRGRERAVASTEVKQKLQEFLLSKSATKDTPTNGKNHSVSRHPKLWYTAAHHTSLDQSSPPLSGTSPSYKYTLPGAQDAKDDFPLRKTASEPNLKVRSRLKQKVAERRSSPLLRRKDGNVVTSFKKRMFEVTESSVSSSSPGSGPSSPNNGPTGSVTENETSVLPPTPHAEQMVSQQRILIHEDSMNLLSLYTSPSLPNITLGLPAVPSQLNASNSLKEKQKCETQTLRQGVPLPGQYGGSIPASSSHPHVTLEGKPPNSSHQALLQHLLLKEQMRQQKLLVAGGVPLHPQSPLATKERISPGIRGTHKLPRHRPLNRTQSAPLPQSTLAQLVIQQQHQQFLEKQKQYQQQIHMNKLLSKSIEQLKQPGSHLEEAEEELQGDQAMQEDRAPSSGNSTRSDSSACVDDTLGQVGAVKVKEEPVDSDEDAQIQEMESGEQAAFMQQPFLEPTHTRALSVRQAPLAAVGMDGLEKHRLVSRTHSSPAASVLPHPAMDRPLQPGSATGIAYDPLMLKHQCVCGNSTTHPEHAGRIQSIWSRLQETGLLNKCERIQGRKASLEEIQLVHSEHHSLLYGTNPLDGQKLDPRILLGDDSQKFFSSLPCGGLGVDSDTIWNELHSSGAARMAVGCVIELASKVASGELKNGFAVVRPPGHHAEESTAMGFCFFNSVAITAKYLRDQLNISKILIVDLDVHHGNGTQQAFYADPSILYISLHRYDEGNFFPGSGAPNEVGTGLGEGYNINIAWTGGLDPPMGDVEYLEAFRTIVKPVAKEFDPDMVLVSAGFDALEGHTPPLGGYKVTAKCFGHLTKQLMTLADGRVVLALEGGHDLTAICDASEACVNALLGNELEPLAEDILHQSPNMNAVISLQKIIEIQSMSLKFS
recombinant HDAC4, sequence (P56524 whole entry): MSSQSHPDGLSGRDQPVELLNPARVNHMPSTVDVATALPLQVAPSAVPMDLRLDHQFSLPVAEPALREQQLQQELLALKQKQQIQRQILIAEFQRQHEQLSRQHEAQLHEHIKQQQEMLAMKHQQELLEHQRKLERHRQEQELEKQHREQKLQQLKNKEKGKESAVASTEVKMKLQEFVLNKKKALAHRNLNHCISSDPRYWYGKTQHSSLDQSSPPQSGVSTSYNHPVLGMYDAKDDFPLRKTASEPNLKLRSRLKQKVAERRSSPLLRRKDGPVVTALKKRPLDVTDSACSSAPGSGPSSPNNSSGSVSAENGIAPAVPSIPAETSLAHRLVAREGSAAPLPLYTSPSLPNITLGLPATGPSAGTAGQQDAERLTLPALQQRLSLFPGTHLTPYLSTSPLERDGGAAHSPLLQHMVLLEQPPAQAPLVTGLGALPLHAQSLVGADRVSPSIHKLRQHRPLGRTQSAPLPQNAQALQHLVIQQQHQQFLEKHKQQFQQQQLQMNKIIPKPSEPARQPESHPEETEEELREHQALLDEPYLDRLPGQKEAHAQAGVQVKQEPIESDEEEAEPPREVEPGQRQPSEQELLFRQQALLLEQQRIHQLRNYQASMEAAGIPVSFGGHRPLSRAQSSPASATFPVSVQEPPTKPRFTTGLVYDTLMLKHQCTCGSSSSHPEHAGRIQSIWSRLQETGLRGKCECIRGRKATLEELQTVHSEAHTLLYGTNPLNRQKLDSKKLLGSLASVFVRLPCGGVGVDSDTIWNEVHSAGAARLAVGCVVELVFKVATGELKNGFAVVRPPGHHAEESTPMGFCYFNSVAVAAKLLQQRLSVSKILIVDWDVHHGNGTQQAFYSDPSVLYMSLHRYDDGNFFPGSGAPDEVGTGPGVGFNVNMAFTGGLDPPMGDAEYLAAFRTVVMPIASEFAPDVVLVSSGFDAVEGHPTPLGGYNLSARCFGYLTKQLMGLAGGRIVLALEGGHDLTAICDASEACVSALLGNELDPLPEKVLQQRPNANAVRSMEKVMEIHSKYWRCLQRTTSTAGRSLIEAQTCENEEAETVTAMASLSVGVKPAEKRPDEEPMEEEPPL
recombinant HDAC5, sequence (Q9UQL6 whole entry): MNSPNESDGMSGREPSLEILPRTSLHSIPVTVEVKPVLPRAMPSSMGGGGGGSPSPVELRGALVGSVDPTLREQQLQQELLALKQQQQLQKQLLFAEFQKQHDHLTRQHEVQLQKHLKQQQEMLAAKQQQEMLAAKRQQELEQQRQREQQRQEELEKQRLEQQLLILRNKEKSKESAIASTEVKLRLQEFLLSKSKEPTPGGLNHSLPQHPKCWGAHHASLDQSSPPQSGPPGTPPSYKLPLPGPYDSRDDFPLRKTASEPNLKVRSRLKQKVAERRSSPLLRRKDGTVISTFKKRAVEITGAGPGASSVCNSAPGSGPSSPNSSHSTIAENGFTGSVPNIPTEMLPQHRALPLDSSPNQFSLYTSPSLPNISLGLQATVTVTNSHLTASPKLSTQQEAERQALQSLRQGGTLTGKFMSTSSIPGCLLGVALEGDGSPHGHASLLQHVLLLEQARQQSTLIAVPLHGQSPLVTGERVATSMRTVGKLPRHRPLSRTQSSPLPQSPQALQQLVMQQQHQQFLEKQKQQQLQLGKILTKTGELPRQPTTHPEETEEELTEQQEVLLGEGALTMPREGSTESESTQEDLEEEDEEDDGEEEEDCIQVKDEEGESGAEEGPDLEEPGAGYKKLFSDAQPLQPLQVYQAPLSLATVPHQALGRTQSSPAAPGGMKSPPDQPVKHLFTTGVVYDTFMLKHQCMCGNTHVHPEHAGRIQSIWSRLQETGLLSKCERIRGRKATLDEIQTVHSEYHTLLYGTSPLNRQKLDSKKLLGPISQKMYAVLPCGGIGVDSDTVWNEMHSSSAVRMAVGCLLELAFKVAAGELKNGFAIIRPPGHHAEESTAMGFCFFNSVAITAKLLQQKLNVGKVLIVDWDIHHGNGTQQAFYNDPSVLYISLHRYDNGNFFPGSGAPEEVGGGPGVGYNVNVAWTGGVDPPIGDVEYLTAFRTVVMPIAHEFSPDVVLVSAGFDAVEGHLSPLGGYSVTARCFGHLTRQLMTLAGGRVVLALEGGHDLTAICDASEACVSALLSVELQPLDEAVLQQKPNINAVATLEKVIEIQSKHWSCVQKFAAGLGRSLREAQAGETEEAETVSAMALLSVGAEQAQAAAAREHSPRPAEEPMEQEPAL

For DPAH, in the assay on Class IIa HDAC, the “class IIa HDAC activity, effect in words” value is “only inhibited class IIa HDAC activity”.
With `Oc1cc2c(cc1O)[C@@H]1c3ccc(O)c(O)c3OC[C@]1(O)C2` [Hematoxylin], the “class IIb HDAC activity, effect in words” value in the assay on Class IIb HDAC is “targeted class IIb HDACs for inhibition”. Besides, the “% HDAC activity, Class IIa HDACs, 7” value on recombinant HDAC7 is given as “-”. Also, the remaining activity at 50 µM at recombinant HDAC6 was 81.8%.
On to `CN1CCc2c(c3ccccc3n2Cc2ccc(C(=O)NO)cc2)C1` [TubA, Tubastatin A, reference compound], for which, in the assay with Class IIb HDAC, the “class IIb HDAC activity, effect in words” value is “only inhibited class IIb HDAC activity”.
Take `O=c1c(O)c(-c2ccc(O)c(O)c2)oc2cc(O)cc(O)c12` [Quercetin dihydrate]: the remaining activity at 50 µM on recombinant HDAC3 worked out at 63.6%; on recombinant HDAC8, 64%; at recombinant HDAC4, 89.8%; at recombinant HDAC5 it was 78.2%; on recombinant HDAC9, 70.8%; at recombinant HDAC1, 72.7%. The remaining activity at 50 µM on recombinant HDAC10 stood at 68%. Further, the “% HDAC activity, Class IIa HDACs, 7” value on recombinant HDAC7 is “-”. In the assay with H9c2 cells, the “acetylation of histone 3 on lysine 9/14 (Ac-H3 K9/14) via immunoblot” value is reported as “increased”. In addition, in assay [1], the “catalytic HDAC activity across class I, IIa and IIb substrates, effect in words” value is “dose-dependent pan-HDAC inhibition”.
